Results gathered from unrelated publications.
Compare with care: the assays were run in different laboratories.
Cell line: COLO 205
Observed: cell growth or viability

Structure (SMILES)	assay	setting	measurement	value
CC(C)[C@H](N)c1nc2cc(-c3ccnc(F)c3)sc2c(=O)[nH]1	MTT	–	IC50	0.0893 µM
COc1cc(Nc2nccc(-c3cnn4nc(OC)ccc34)n2)cc(C(F)(F)F)c1	ATP luminescence	–	IC50	0.51 µM
COc1c2ccoc2c(OCC=C(C)C)c2oc(=O)ccc12	MTT	24 h	IC50	> 100 µM
COc1ccc(C(=O)/C=C/c2cccc(Cl)c2)cc1S(N)(=O)=O	SRB	10 µM	inhibition	165%
COc1cccc(Oc2ccccc2NC(=O)CNC(=O)c2cccc3ccccc23)c1	SRB	48 h	GI50	0.282 µM
COc1cc2ccc(=O)oc2cc1OC	MTT	24 h	IC50	> 100 µM
Cc1cc(-c2cc3nc([C@@H](N)C(C)C)[nH]c(=O)c3s2)ccn1	MTT	–	IC50	1.41 µM
COc1ccc(C(=O)/C=C/c2ccccc2Br)cc1S(N)(=O)=O	SRB	48 h	GI50	2.2 µM
CC(C)C[C@H](NC(=O)[C@H](Cc1ccccc1)NC(=O)c1cnccn1)B(O)O	ATP luminescence	–	IC50	0.022 µM
CC(C)[C@H](N)c1nc2cc(-c3ccncc3F)sc2c(=O)[nH]1	MTT	–	IC50	0.0248 µM
